Measured values from publication PMC4829539 (International Journal of Medical Sciences, 2016).
Like-named read-outs stand apart in the source and are kept apart here.

What was measured:
[1] = n = 4, cited from earlier work
[2] = assay type: in vivo, Male Wistar rats; conditions: rats, i.v., LC-MS/MS
In short: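 Anaesthetised 10-week-old male Wistar rats (pentobarbital 50 mg/kg, 37°C) received test compound 5.0 mg/kg i.v. via jugular vein, in saline. DMN array applied to shaved abdomen (2.0 m/s, then 2.5 N for 1-3 min). 2 µL ISF drawn from pore at 15, 30, 45, 60, 75, 90, 120 min; femoral-vein plasma sampled. Positive-ESI LC-MS/MS quantification; mean ± SE, unpaired t-test.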

[3] = from DMNs, rats; cited from earlier work
[4] = rats; cited from earlier work
[5] = mice; cited from earlier work

Compound: CN[C@H](CC(C)C)C(=O)N[C@H]1C(=O)N[C@@H](CC(N)=O)C(=O)N[C@H]2C(=O)N[C@H]3C(=O)N[C@H](C(=O)N[C@H](C(=O)O)c4cc(O)cc(O)c4-c4cc3ccc4O)[C@H](O)c3ccc(c(Cl)c3)Oc3cc2cc(c3O[C@@H]2O[C@H](CO)[C@@H](O)[C@H](O)[C@H]2O[C@H]2C[C@](C)(N)[C@H](O)[C@H](C)O2)Oc2ccc(cc2Cl)[C@H]1O [VCM, Vancomycin]
- AUC, ISF ([1]; ISF by ultrafiltration probe): 75300 ± 7700 ng·h/mL
- Tmax (average), ISF ([1]; ISF by ultrafiltration probe): 39.6 min
- AUC, blood ([1]; blood): 89800 ± 15700 ng·h/mL
- Cmax in the blood ([1]; blood): 80.2 ± 18.5 µg/mL
- Mean concentration of VCM in plasma compared with ISF, early phase ([2]; 30 min after administration): higher than that in ISF
- Concentration of VCM in ISF compared with plasma, after 30 min ([2]; after 30 min): higher than that in plasma

Compound: insulin
- Physiological availability (PA) [3]: 91.3-97.7%

Compound: low-molecular-weight heparin [LMWH]
- Physiological availability (PA) [3]: 81.5-102.3%

Compound: recombinant human growth hormone [rhGH]
- Bioavailability (BA) from the DMNs [4]: 87.5%

Compound: erythropoietin [EPO]
- Bioavailability (BA) from the DMNs [5]: 82.1-99.4%
